Assay results published in ChEMBL document CHEMBL1121677, “8-Hydroxy-2-(di-n-propylamino)tetralin, a new centrally acting 5-hydroxytryptamine receptor agonist” (1981).
Activity calls are given as the source filed them. The calls are words filed in the database; no cut-off is given here.

Experiments:
Rattus norvegicus [1] = assay: Inhibition of 5-Hydroxy tryptamine accumulation in limbic part of rat brain after subcutaneous administration; I= Inactive; format: functional, organism-based
Rattus norvegicus [2] = assay: Inhibition of dopamine accumulation in limbic part of rat brain after subcutaneous administration; format: functional; details: sc
Rattus norvegicus [3] = assay: Inhibition of dopamine accumulation in striatum part of rat brain after subcutaneous administration; format: functional; details: sc
Rattus norvegicus [4] = assay: Inhibition of 5-Hydroxy tryptamine accumulation in striatum part of rat brain after subcutaneous administration; I= Inactive; format: functional, organism-based
Rattus norvegicus [5] = assay: Inhibition of 5-Hydroxy tryptamine accumulation in hemispheres of rat brain after subcutaneous administration; I= Inactive; format: functional, organism-based
Rattus norvegicus [6] = assay: Inhibition of dopamine accumulation in striatum part of rat brain after subcutaneous administration; I= Inactive; format: functional, organism-based
Rattus norvegicus [7] = assay: Inhibition of 5-Hydroxy tryptamine accumulation in limbic part of rat brain after subcutaneous administration; format: functional; details: sc
Rattus norvegicus [8] = assay: Inhibition of 5-Hydroxy tryptamine accumulation in striatum part of rat brain after subcutaneous administration; format: functional; details: sc
Rattus norvegicus [9] = assay: Inhibition of 5-Hydroxy tryptamine accumulation in hemispheres of rat brain after subcutaneous administration; format: functional; details: sc
Rattus norvegicus [10] = assay: Inhibition of dopamine accumulation in limbic part of rat brain after subcutaneous administration; I= Inactive; format: functional, organism-based
Rattus norvegicus [11] = assay: Inhibition of 5-HTP accumulation in hemisphere of rat brain after subcutaneous administration of compound before 60 min to death; format: functional, organism-based
Summary of the method: (§1)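 Nonpretreated rats were given each enantiomer sc 60 min before death. NSD 1015 (100 mg/kg ip) was given 30 min before death, and 5-HTP or Dopa accumulation was measured in brain regions. Values are means ± SEM, n = 4 (some groups n = 3). Statistics: ANOVA followed by Student's t test.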

Rattus norvegicus [12] = assay: Inhibition of 5-HTP accumulation in limbic part of rat brain after subcutaneous administration of compound before 60 min to death; format: functional, organism-based; details: Limbic system; summary of the method: as §1
Rattus norvegicus [13] = assay: Inhibition of 5-Hydroxy Tryptamine accumulation in striatum part of rat brain after subcutaneous administration; format: functional; details: sc
Rattus norvegicus [14] = assay: Inhibition of 5-Hydroxy Tryptamine accumulation in limbic part of rat brain after subcutaneous administration; format: functional; details: sc
Rattus norvegicus [15] = assay: Inhibition of 5-Hydroxy Tryptamine accumulation in hemispheres of rat brain after subcutaneous administration; format: functional; details: sc

Structure (SMILES) | ED50 (Rattus norvegicus [1]) | ED50 (Rattus norvegicus [2]) [µmol/kg] | ED50 (Rattus norvegicus [3]) [µmol/kg] | ED50 (Rattus norvegicus [4]) | ED50 (Rattus norvegicus [5]) | ED50 (Rattus norvegicus [6]) | ED50 (Rattus norvegicus [7]) [µmol/kg] | ED50 (Rattus norvegicus [8]) [µmol/kg] | ED50 (Rattus norvegicus [9]) [µmol/kg] | ED50 (Rattus norvegicus [10]) | Concentration (Rattus norvegicus [11]) [ng/g] | Concentration (Rattus norvegicus [12]) [ng/g] | ED50 (Rattus norvegicus [13]) [µmol/kg] | ED50 (Rattus norvegicus [14]) [µmol/kg] | ED50 (Rattus norvegicus [15]) [µmol/kg]
CCCN(CCC)C1CCc2ccc(O)cc2C1 (centres undefined) | inactive | 0.027 | 0.03 | inactive | inactive |  |  |  |  |  |  |  |  |  | 
CCCN(CCC)C1CCc2c(O)cccc2C1 (centres undefined) [5-OH-DPAT] | inactive | 0.011 | 0.009 | inactive | inactive |  |  |  |  |  |  |  |  |  | 
CCCN(CCC)C1CCc2cccc(O)c2C1 (racemic) [8-OH-DPAT] |  |  |  |  |  | inactive | 0.048 | 0.045 | 0.068 | inactive |  |  |  |  | 
CCCN(CCC)[C@@H]1CCc2cccc(O)c2C1 |  |  |  |  |  | inactive | 0.036 | 0.048 | 0.052 | inactive | 44 | 63 |  |  | 
CCCN(CCC)[C@H]1CCc2cccc(O)c2C1 |  |  |  |  |  | inactive |  |  |  | inactive | 57 | 84 | 0.075 | 0.061 | 0.09
CCCN(CCC)[C@@H]1CCc2ccc(O)cc2C1 | inactive | 0.18 | 0.17 | inactive | inactive |  |  |  |  |  |  |  |  |  | 
